Measured values: ChEMBL document CHEMBL3351897, “Trimethoxybenzanilide-based P-glycoprotein modulators: an interesting case of lipophilicity tuning by intramolecular hydrogen bonding” (J Med Chem, 2014)
Converted amounts (≈) assume the structure as drawn.

What was measured:
[1] = Solubility after 30 mins by turbidimetric solubility assay; format: physicochemical
Summary of the method: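 Serial dilutions from a 1 mM DMSO stock added to 100 mM PBS pH 7.4, giving 1% final DMSO and a final range of 1–500 […], three replicates per concentration. After 30 min, absorbance read at 500, 550, 600, 650 and 700 nm.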

[2] = target: T1, ATP-dependent translocase ABCB1 (Homo sapiens, UniProt P08183); test: Inhibition of MDR1 (unknown origin) expressed in MDCK cells after 30 mins by Calcein-AM assay; format: cell-based
[3] = Partition coefficient, logK of the compound using methanol/pH 7.4 phosphate buffer by RP-chromatography; format: physicochemical
Summary of the method: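 Isocratic RP-HPLC on a C18 column (300SB, 4.6 × 250 mm, 5 μm) at 1 mL/min with UV detection at 230 and 254 nm. Eluent methanol/PBS pH 7.4 70:30. Samples 0.1 mg/mL in 10% DMSO/90% methanol. Dead time taken from D2O. Log k′ = log[(tr − t0)/t0], using the mean of three injections.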

[4] = Lipophilicity, logD of the compound at pH 7.4; format: physicochemical; conditions: buffer
Summary of the method: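 Octanol/PBS pH 7.4 partitioning, with chemiluminescent nitrogen detection as the read-out; carried out by an outside contractor.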

[5] = target: T1, ATP-dependent translocase ABCB1; test: Inhibition of MDR1 in human MCF7/ADR cells assessed as potentiation of doxorubicin-induced antiproliferative activity at 1 to 25 uM after 72 hrs by MTT assay; format: cell-based; conditions: nci/adr-res
Summary of the method: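 MCF7adr cells, grown in RPMI 1640 with 10% FBS, seeded at 25000/well. Next day, compound added at 1, 10 or 25 μM for 24 h. Medium then replaced and the same concentration given with doxorubicin 10 μM for 48 h. MTT 0.5 mg/mL for 3–4 h at 37 °C, formazan dissolved in DMSO/EtOH 1:1, absorbance read at 570 and 630 nm.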

[6] = target: T1, ATP-dependent translocase ABCB1; test: Inhibition of MDR1 (unknown origin) expressed in MDCK cells after 2 hrs by bioluminescent ATP assay; format: cell-based
Summary of the method: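 MDCK-MDR1 cells seeded at 2 × 10⁴ cells/well and incubated overnight at 37 °C, 5% CO₂, then exposed to test compounds (1, 10, 50, 100 μM) in complete medium for 2 h. Cells lysed, luciferase/D-luciferin substrate added, dark-adapted 10 min, and luminescence read as a measure of cellular ATP. Untreated cells served as control.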

[7] = Efflux ratio, ratio of permeability from basolateral to apical side over apical to basolateral side in human Caco2 cells by UV spectroscopy; format: ADME, cell-based; conditions: Caco-2
Summary of the method: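 Caco-2 monolayers grown 21 days, then equilibrated twice in HBSS pH 7.4 at 37 °C for 30 min. Drug dissolved in HBSS was added to the apical or basolateral side, with an initial concentration of 1 × 10⁻⁴ M. Transport ran 120 min at 37 °C. Acceptor concentration was read by UV; Papp (nm/s) was computed from it. The ratio is B→A Papp over A→B Papp. Mean of three independent experiments, each in triplicate.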

T1 sequence (P08183 whole entry): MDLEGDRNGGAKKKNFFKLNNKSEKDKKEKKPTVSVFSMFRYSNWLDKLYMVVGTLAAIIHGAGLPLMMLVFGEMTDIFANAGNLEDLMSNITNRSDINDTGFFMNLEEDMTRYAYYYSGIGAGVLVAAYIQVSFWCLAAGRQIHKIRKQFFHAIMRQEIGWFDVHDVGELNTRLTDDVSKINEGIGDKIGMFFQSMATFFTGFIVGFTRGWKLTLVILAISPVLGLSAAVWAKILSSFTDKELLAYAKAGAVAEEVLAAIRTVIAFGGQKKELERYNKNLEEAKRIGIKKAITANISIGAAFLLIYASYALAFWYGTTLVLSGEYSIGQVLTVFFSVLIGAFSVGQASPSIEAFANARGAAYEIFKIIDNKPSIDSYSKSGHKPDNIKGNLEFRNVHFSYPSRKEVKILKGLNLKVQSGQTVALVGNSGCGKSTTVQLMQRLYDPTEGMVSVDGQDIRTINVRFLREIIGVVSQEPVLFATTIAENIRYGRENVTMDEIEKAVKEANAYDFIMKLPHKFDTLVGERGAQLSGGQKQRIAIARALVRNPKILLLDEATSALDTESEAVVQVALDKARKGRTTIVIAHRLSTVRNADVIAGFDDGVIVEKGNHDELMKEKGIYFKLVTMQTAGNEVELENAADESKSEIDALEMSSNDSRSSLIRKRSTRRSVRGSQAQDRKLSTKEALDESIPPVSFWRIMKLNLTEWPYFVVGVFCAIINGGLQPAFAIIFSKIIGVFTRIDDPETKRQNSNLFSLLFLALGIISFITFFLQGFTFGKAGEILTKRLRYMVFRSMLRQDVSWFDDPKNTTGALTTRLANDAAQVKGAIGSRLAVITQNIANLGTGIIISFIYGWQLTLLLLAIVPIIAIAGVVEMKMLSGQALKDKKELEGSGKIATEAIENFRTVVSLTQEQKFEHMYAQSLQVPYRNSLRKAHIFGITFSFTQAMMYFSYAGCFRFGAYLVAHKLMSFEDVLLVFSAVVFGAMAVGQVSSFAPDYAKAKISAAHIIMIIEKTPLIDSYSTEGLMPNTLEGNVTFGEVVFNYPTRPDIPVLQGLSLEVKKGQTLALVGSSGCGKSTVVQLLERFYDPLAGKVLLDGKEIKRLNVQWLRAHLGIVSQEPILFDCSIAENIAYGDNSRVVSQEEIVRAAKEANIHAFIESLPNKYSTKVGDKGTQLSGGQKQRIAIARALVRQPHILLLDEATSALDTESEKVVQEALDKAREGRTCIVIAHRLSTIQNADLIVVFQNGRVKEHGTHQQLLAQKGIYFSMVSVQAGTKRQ

Row | SMILES | solubility kinetic at 0.5 h [1] [µg/mL] | IC50 [2] [µM] | log K [3] | logD [4] | inhibition (INH) [6] | efflux ratio [7] | Activity [5]
1 | COc1cc(C(=O)Nc2ccc(-c3cccnc3)cc2[N+](=O)[O-])cc(OC)c1OC | 10 (≈ 24.4 µM) |  |  |  |  |  | 
2 | COc1cc(C(=O)Nc2ccc(-c3cccnc3)cn2)cc(OC)c1OC |  | 8.21 | -0.44 | 2.39 |  |  | 
3 | COc1cc(C(=O)Nc2ccc(-c3cccnc3)cc2F)cc(OC)c1OC | 25 (≈ 65.4 µM) |  | -0.36 | 2.48 |  |  | 
4 | COc1ccc(C(=O)Nc2ccc(-c3cccnc3)cc2F)cc1OC | 18 (≈ 51.1 µM) | 8.92 | -0.45 | 2.23 |  |  | 
5 | COc1ccc(C(=O)Nc2ccc(-c3cccnc3)cc2F)cc1 | 22 (≈ 68.3 µM) | 5.26 | -0.32 | 2.9 |  |  | 
6 | O=C(Nc1ccc(-c2cccnc2)cc1F)c1ccccc1 | 40 (≈ 137 µM) | 9.2 | -0.38 | 2.83 |  |  | 
7 | O=C(Nc1ccc(-c2cccnc2)cc1F)c1cccnc1 | 300 (≈ 1020 µM) | 60.1 | -0.68 | 1.97 |  |  | 
8 | COc1ccc(S(=O)(=O)Nc2ccc(-c3cccnc3)cc2F)cc1OC |  | 67.5 | -0.88 | 1.7 |  |  | 
9 | COc1cc(C(=O)Nc2ccc(-c3cc(F)cc(F)c3)cc2NC(=O)[C@@H](C)NC(C)=O)cc(OC)c1OC |  | 18.5 | -0.03 | 2.31 |  |  | 
10 | COc1cc(C(=O)N(C)c2ccc(-c3cccnc3)cc2F)cc(OC)c1OC |  | 6.66 | -0.51 | 2.32 |  |  | 
11 | COc1cc(OC)c(C(=O)N(C)c2ccc(-c3cccnc3)cc2F)cc1OC |  | 21.6 | -0.59 | 1.75 |  |  | 

The next lines start with results.

Row | solubility kinetic at 0.5 h [1] [µg/mL] | IC50 [2] [µM] | log K [3] | logD [4] | inhibition (INH) [6] | efflux ratio [7] | SMILES | Activity [5]
12 |  | 1.02 |  |  |  |  | COc1cc2c(cc1OC)CN(CC/C=C1\CCCc3c(OC)cccc31)CC2 | 
13 |  | 1.3 | 0.32 | 3.59 |  |  | COc1cc(C(=O)Nc2ccc(-c3cc(F)cc(F)c3)cn2)cc(OC)c1OC | 
14 |  | 0.97 | 0.47 | 3.66 | Active | 10.7 | COc1cc(OC)c(C(=O)Nc2ccc(-c3cc(F)cc(F)c3)cn2)cc1OC | Active
15 |  | 0.54 | -0.12 | 3.03 |  |  | COc1cc(OC)c(C(=O)Nc2ccc(-c3cccnc3)cn2)cc1OC | 
16 | 30 (≈ 78.5 µM) | 0.2 | 0.24 | 2.84 | Active | 14 | COc1cc(OC)c(C(=O)Nc2ccc(-c3cccnc3)cc2F)cc1OC | Active
17 | 45 (≈ 118 µM) | 0.67 | 0.37 | 3.99 | Active | 6.7 | COc1ccc(C(=O)Nc2ccc(-c3cccnc3)cc2F)c(OC)c1OC | Active
18 | 60 (≈ 157 µM) | 2.93 | -0.39 | 2.38 |  |  | COc1cc(OC)c(C(=O)Nc2ccc(-c3cccnc3)cc2F)c(OC)c1 | 
19 | 20 (≈ 56.8 µM) | 3.3 | -0.18 | 2.81 |  |  | COc1cc(OC)cc(C(=O)Nc2ccc(-c3cccnc3)cc2F)c1 | 
20 |  | 3.2 | -0.31 | 2.75 |  |  | COc1cc(C(=O)Nc2ccc(-c3ccncc3)cc2F)cc(OC)c1OC | 
21 |  | 0.31 | 0.31 | 3.13 | Active | 8.1 | COc1cc(OC)c(C(=O)Nc2ccc(-c3ccncc3)cc2F)cc1OC | Active
22 |  | 1.23 | 0.67 | 3.64 |  |  | COc1ccc(-c2ccc(NC(=O)c3cc(OC)c(OC)cc3OC)c(F)c2)cc1 | 
23 |  | 2.76 | -0.09 | 2.62 |  |  | COc1cc(C(=O)Nc2ccc(-c3cc(F)cc(F)c3)cc2N)cc(OC)c1OC | 
